Test system: MS2 coat protein
Assay: apparent Kd, MS2 coat protein; higher = weaker binding; RNA-MaP array; FMN 200 µM where present
Summary of the method: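 The apparent Kd is the median of filtered binding-curve fits, one per cluster, to green signal normalised to red-channel RNA signal and control-cluster median Fmax. The clusters were on Illumina sequencing chips, and stalled E. coli RNA polymerase had transcribed the designs on them. Titration used SNAP-549-labelled MS2 coat protein from 0.7 or 1.5 nM, doubling to 3 µM, without and then with constant ligand, in 100 mM Tris-HCl pH 7.5, 80 mM KCl, 4 mM MgCl2, BSA, DTT, yeast tRNA and Tween-20.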

[1] = designed as: OFF switch for flavin mononucleotide, no ligand
[2] = ligand present: flavin mononucleotide, designed as: OFF switch for flavin mononucleotide
[3] = designed as: ON switch for flavin mononucleotide, no ligand
[4] = ligand present: flavin mononucleotide, designed as: ON switch for flavin mononucleotide

| Sequence | apparent Kd [1] [nM] | apparent Kd [2] [nM] | apparent Kd [3] [nM] | apparent Kd [4] [nM] |
| --- | --- | --- | --- | --- |
| UACAGACAUGAGGAUCACCCAUGUGAGGAUAUCGAUAACGAUAACAUAAUAUAAACGGCGAGAAGGCACAGCAU | 31.7 | 34.9 | – | – |
| GGUCCAACAUGAGGAUAUAGCACCUUAUUGGUGCUAGAAGGCGUGUCGAUAGACAUGAGGAUCACCCAUGUAAUAAAUUGGACC | – | – | 793 | 139 |
| CAGUUCUGAGGAUAUCCACCCUCCUACAUGAGGAUCACCCAUGUUUCCCUCUGGGCUUUCGGAGAAGGCAGUUAUC | 52.5 | 43.6 | – | – |
| UCAUCAACGGGCGGGUCGGUUGGACAUGAGGAUCACCCAUGUAGAAGGACCGGUGGACUCCGGCGGUAGGAUAUACAUAUGGUG | 29.2 | 36.7 | – | – |
| GCAUCACAUGAGGAUCACCCAUGUCUUCGGAGUCGAGGAUAUGGUCACUGUAAACAGUGGCCAGAAGGCGAGGUGC | – | – | 67.6 | 38.3 |
| AGCUGGUGACAGCAAGAAACUUCACAUGAGGAUCACCCAUGUAGAAGGCUGUACGGUUACCGUACAGAGGAUAUACAUUGAAGU | 7.16 | 13.3 | – | – |
| CGCAACUCUUCUCAUGUAAACAUGAGGAUCACCCAUGUAAUGAGAAGGAGGAAGAAGAGAGAUUCCUAGGAUAUCAGAGUUGCG | 5.41 | 5.52 | – | – |
| GAGGAUUUUUAGCUGACAUGAGGAUCACCCAUGUCUUGACCCAGAAGGGCGUGGGAUUCCCAACCGCAGGAUAUGGAUAGUCGG | – | – | 64.8 | 35.7 |
| AAAGGCCGAGGAUAUACAUGAGGAUCACCCAUGUGGACUCUGCAGAAUUGAUACCUUGGUAGAAGGUGGACCGG | 23 | 18.4 | – | – |
| CACAAGAAAGUCGAACGUGUAACGAGAAGGUCUACAUCACAACAUGAGGAUCACCCAUGUGAUAAGAAGGAUAUUGUUGCGCGG | 8.76 | 8.32 | – | – |
| UGGUACUAAGGAGGAUAUGGGAAGAUACAUGAGGAUCACCCAUGUUUAAGAAUGCCGAGAGGCAACUAGAAGGCCCUAGUACCU | – | – | 415 | 21.9 |
| UGAUUGCGUGUUAGGAUAUGGUUUGGUGUUUCGGGCUAGAAGGGACAUGAGGAUCACCCAUGUAACUGGCGGGU | 54.9 | 67.7 | – | – |
| ACAAAUGGAGGAUAUACAUGAGGAUCACCCAUGUUUAUCCUACAUAUGUGAUAAUAAUGUAGAAGGCCAUAUGA | 12.3 | 12.3 | – | – |
| GCUGUCGCAUGAGGAUAUGGUCAGCUUUGCUGACCAGAAGGCAUGUCAAUAGACAUGAGGAUCACCCAUGUAGUUAGGGCGGCU | – | – | 571 | 57.4 |
| AAAACAUGAGGAUCACCCAUGUAAAGAACGCUUAAUAGAUCUGAGGAUAUACUAGAAUUUACGUAGUAGAAGGCAGUGGGUACA | – | – | 31.3 | 25.3 |
| ACUAAACGAGGAUAUACUAACAAACCUCAAACAUACAUCAAACAUGAGGAUCACCCAUGUAGAAGGCGUAAACU | 37.6 | 17.6 | – | – |
| UCGACGAAAGUCGAACGAUGUAGCAGAAGGACAUGAGGAUCACCCAUGUCAGCUGUAACAGCCAUGUAGGAUAUGCUACAUCGU | 4.51 | 5.53 | – | – |
| AAACACGGACAUGAGGAUCACCCAUGUGGCGAAAGCCUAGGGAGAAGGCAGUAUGCAAAGCAUUCUGAGGAUAUUCAUACCGUG | – | – | 160 | 13.4 |
| AAAACUCAGAUAGGAUAUAUAGGAUAACUUAAGACCUAACAUGAGGAUCACCCAUGUGAUUAUUCGUAGAAGGAUCAUUGAACC | – | – | 240 | 238 |
| AGUGCCUCGAGAGGAUAUACAUGAGGAUCACCCAUGUAAGUAGAGGUGGAAACACCUCUACAAAUGUAGAAGGCUCGAGGCACA | 18 | 52.2 | – | – |
| UAUGUUGUUGUGAGGAUAUACUUAGUUUGACCGUAGUAGAAGGCACAUGAGGAUCACCCAUGUAGAUUUUUGGU | 9.54 | 15.8 | – | – |
| UUAAUAAAGUAAGGAUAUACAUGAGGAUCACUCGUAGAAGGUACUAUACAUGAGGAUCACCCAUGUUCCGGUCAGAAGACUGGA | – | – | 1100 | 778 |
| CUUUUGUGAGGAUAUCAGUAGUAAAUAUAUAAAAUUACUACUGAGAAGGCACAUGAGGAUCACCCAUGUUCCUC | 38.1 | 274 | – | – |
| GGCUACAUCGGAGGAUAUCAUGUAAAUACAUGAGGAUCACCCAUGUCGAUGGAGACAUCGGAGAUUGAGAAGGCCGAUGUACCG | – | – | 182 | 8.49 |
| CUAUUUAGUGCCUCAUGUACAUGAGGAUCACCCAUGUUAACUUAGGAUAUAUUUAUAUUGAUAGAGUAGAAGGAAGUACUAUUG | 70.2 | 61 | – | – |
| UCAUUUAUUACAGGAUAUGUUAGUAUACAGUUGUUUGGUUAUUACAUAUUAACAGAAGGGUAGAACAUGAGGAUCACCCAUGUA | – | – | 95.7 | 52.3 |
| GGGUAUAUCGGAGGAUAUCAUGUAAAUACAUGAGGAUCACCCAUGUCGAUGGAGACAUCGGAGAUUGAGAAGGCCGAUGUACCG | – | – | 163 | 9.34 |
| CAUUCGUGUCUAGGAUAUGAGUGACAAGCACGAGAUUUUCUCGCCGCUAGCUCAGAAGGAGACAUGAGGAUCACCCAUGUAAGG | 96.4 | 17.4 | – | – |

| Sequence | apparent Kd [1] [nM] | apparent Kd [2] [nM] | apparent Kd [3] [nM] | apparent Kd [4] [nM] |
| --- | --- | --- | --- | --- |
| UGCUGUGUCAGAGGAUAUACAUCAAUAAUCCAUUGCAAAUAGCGAUGGACAUGAGGAUCACCCAUGUAGAAGGCUGUCACAGCA | 111 | 384 | – | – |
| GGGUACAUCGGAGGAUAUCAUGUAAAUACAUGAGGAUCACCCAUGUCGAUGGAGACAUCGGAGAUUGAGAAGGCCGAUGUGCCG | – | – | 145 | 9.5 |
| CCACUCUAUGCAGGAUAUCGAGCCUGGGCCUUAUUUUUUGUAAACAUGAGGAUCACCCAUGUCUUCGAGAAGGGCAUAACAACG | 178 | 241 | – | – |
| GAGCUAUGAGGAUAUGCAUAUAUACGGUUUCGUGUGGUACUACAUGAGGAUCACCCAUGUAGAAGGCGUGGCUG | 17.7 | 15.1 | – | – |
| AUAAAUAUAGCGAUAUGAUCGAGAGAUCAUGUCGCUAAUAUUAGAAGGACAUGAGGAUCACCCAUGUAGGAUAUGGGAGUAUAA | – | – | 107 | 55.1 |
| UAUUUAUAAUAUUUUAACAUGAGGAUCACCCAUGUCGCUAGACAGGAUAUAUUUUAUUUUUUUAAGUAGAAGGGUCAUAGAUUU | – | – | 75.1 | 96.9 |
| AACAGCUCGUCAGGAUAUAUUUACUUAUAUUGUAUUUAUGUACAUGAGGAUCACCCAUGUUGUUAGUAGAAGGGACGAGCUGAA | 7.42 | 7.32 | – | – |
| ACAUGUUUUACAGGAUAUGUUAUACAAUAAACAAUCAGUUAUUAUGAUUUUACAGAAGGGUAUACAUGAGGAUCACCCAUGUUA | 23 | 19.1 | – | – |
| UUAUUCUAUAUAGGAUAUUGAUGCAAUUUACCUCAAGAAGGAUAUACAUGAGGAUCACCCAUGUUGGAUAGGGUUAGUUUGUUU | – | – | 79.4 | 76.5 |
| GGAUCGGACAGAGGAUAUACGUGCUAGAGAUACUAGCAAAAUUUCCUCACAUGAGGAUCACCCAUGUAGAAGGCUGUCCUAUCG | 15.9 | 327 | – | – |
| GGUGUAUAUGAGAAGGCGAUCAUGAAACAUGAUCGAGGAUAUCAUGUAAACAUGAGGAUCACCCAUGUAUGGGAAUAAUGCACC | – | – | 120 | 13.6 |
| GUAGCUAUCGGAGGAUAUUCAUACCGGAAACGGACAUGAGGAUCACCCAUGUGGCGAAAGCCUUGGGAGAAGGCAGAUAGCUAC | – | – | 693 | 28.6 |
| UUAUUAUAUGUAGGAUAUGCAUAUUAUUAUUGUGCAGAAGGACAUGAGGAUCACCCAUGUAUAUUAUUAGUAUAUAUUAUAUAU | 18.5 | 19.2 | – | – |
| CUAACACAUGAGGAUCACCCAUGUUAGGAUAUUAGUACUAUUUACCACAUAAUGGCACUGAGAAGGAGCGGGUA | 29.3 | 31.3 | – | – |
| GGGUACAUCGGAGGAUAUCAUGUAAAUACAUGAGGAUCACCCAUGUGGAUGGAGACAUCGGAGAUUGAGAAGGCCGAUGUACCG | – | – | 10.9 | 5.56 |
| ACAUUAGUAUCACAUGUAUUACAUGAGGAUCACCCAUGUUACUAGGAUAUGUAUUAGAAUUUACAACAGAAGGAGUUAAUUUGU | 7.52 | 7.7 | – | – |
| GUAGCAUACCAAGGAUAUUCAGGGCGUGGAUAGACAUGAGGAUCACCCAUGUGGCGAAAGCCUAGGGAGAAGGUGGAAUGCUAC | – | – | 36.1 | 20.1 |
| GGUCAUCAAGUCAGGAUAUCGUCUGGUCGGUCUGGCGAGAAGGGACAUGAGGAUCACCCAUGUCGUCUCAUCAG | 15.2 | 17.7 | – | – |
| GCGUAUAUAAGAUUUAUUAAACAGUCAGAAGGUGAUAAUACGACAUGAGGAUCACCCAUGUAAUUCAAGGAUAUGAUCAUACGC | – | – | 98.5 | 27.2 |
| GAGCGAAAGCUCAAUGUCGAUAGCAGAAGGACAUGUAAAACCAUGAAAACAUGAGGAUCACCCAUGUAGGAUAUGCUAUCGACU | 9.7 | 95.8 | – | – |
| AAGCAUUGGCUUCUCAUCUACAUGAGGAUCACCCAUGUCGGGAGAAGGAGGCGUUGACGAAUAGCCUAGGAUAUCCUAACGUGC | 6.84 | 6.99 | – | – |
| GCCAGUUAUGUAGGAUAUGCGCGGCGAGCCUGUGCAGAAGGACAUGAGGAUCACCCAUGUGUUGCGGUCUGAGUACUGAUCGCC | 32.9 | 208 | – | – |
| GAUUAACAUGAGGAUCACCCAUGUGAGGAUAUGGACUGGCUCACUUUCCGAUUCGGGUCUAGAAGGCGCAUCUU | 33.5 | 33.2 | – | – |
| AGCUGGUUAGGAUAUACAUGAGGAUCACCCAUGUUAAAAAAAAAAAAAAGAUUAAAGUGUAGAAGGGAUUAGUA | 40.4 | 37.1 | – | – |
| CCAUGUUAGCAGGAUAUGCCAUUAUUCCUUUACGCAGAAGGGCUUACAUGAGGAUCACCCAUGUAACAUUUCAU | 13.4 | 29.5 | – | – |
| AAUUUAAAGGGAGGAUAUACAUGAGGAUCACCCAUGUAAUAAUAUGAUAUUUUUUUUGUAUGAGUGUAGAAGGCCCAAAUAAAA | 51.6 | 61 | – | – |
| GGACGUCCCAUUAACAUGAGGAUCACCCAUGUCAAAAGACAUGAGGAUAUGCAUCCUAAUUGGAUGCAGAAGGCAUGGACGUCC | – | – | 1180 | 87.3 |

— the EternaBench riboswitch data
